According to publication PMC7993229 (Oncoimmunology, 2021):

Tests used:
[1] = Pharmacokinetic parameters of MF-766 in mice; settings: female, C57/B6, mouse, in vivo, po
CT26 tumors [2] = experiment: CT26 syngeneic tumor model efficacy study; assay type: in vivo, BALB/c mouse
How it was run: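 Female BALB/cAnN mice (6–8 weeks) received 0.5 × 10^6 CT26 cells s.c. in the lower right flank. Dosing began at a mean tumor volume of 100 mm3 (75–125). Test compound 30 mg/kg (10% Tween 80) or vehicle was given orally QDx21; anti-PD-1 or isotype was given 10 mg/kg i.p. Q4Dx4. Volume = 0.5 × L × W², followed 60 days. RTV and TGI (%) were calculated; n = 9–12; one-way ANOVA vs vehicle/isotype.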

EMT6 tumors [3] = experiment: EMT6 syngeneic tumor model efficacy study; assay type: in vivo, BALB/c mouse; settings: MF-766 30 mpk
How it was run: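 EMT6 cells (0.5 × 10^6) were implanted s.c. in the right flank of female BALB/cAnN mice aged 6–8 weeks. Treatment started at a mean tumor volume of 100 mm3 (75–125). Test compound 30 mg/kg in 10% Tween 80 was dosed orally QDx28; anti-PD-1 10 mg/kg i.p. Q4Dx4. Tumor volume = 0.5 × L × W². Relative tumor volume and TGI (%) were derived vs control; n = 9–12; one-way ANOVA vs vehicle/isotype.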

Human NK cells = experiment: Natural killer cell activation; assay type: cell-based
[4] = tested on: PGE2-induced MDSCs / autologous CD8+ T cells; experiment: Suppressive myeloid cell and T-cell co-culture assay; assay type: cell-based, human; settings: 1:4 ratio, anti-CD3/CD28 beads, vs DMSO control; MF-766 10, 1, 0.1, 0.01 μM
human CD8+ T cells = experiment: MF-766 and pembrolizumab combination in human CD8+ T cells; assay type: cell-based; settings: for CD8+ T cell viability: Fig S2B
How it was run: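 CD8+ T cells were purified from frozen healthy-donor PBMCs and seeded at 1 × 10^5 cells/well in RPMI-1640 with 10% heat-inactivated FBS and 2 mM L-glutamine. Test compound was titrated from 3 µM in 3-fold steps ± PGE2 (10 nM), with pembrolizumab or human IgG4 isotype at 20 µg/mL. Cells were activated with anti-CD3/CD28 beads plus 100 U/mL IL-2 for 24 h at 37°C; IFN-γ was read by Meso Scale Discovery.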

THP-1 cells = experiment: THP-1 LPS-stimulated TNF-α assay; assay type: cell-based, human; settings: 1 h pretreatment, 1 μg/mL LPS + PGE2
How it was run: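 THP-1 monocytes were preincubated 1 h with graded test compound concentrations. They were then stimulated with 1 μg/mL LPS, with or without 0.33 μM PGE2, for 18 h. Cells were centrifuged and TNF-α in the supernatant was quantified by Meso Scale Discovery.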

[5] = tested on: healthy human whole blood; experiment: Ex vivo whole blood LPS-stimulated TNF-α assay; assay type: cell-based; settings: 1 μg/mL LPS + PGE2
How it was run: (§1)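 Blood was collected in sodium heparin. Healthy-donor blood was used fresh on assay day; CRC patient blood was drawn 1 day before and shipped overnight. Samples were pretreated 1 h with test compound, then stimulated with 1 μg/mL LPS (final) ± 0.037 μM PGE2 for 18 h. After centrifugation, TNF-α in the supernatant was measured by Meso Scale Discovery.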

CRC patient blood = experiment: Ex vivo whole blood LPS-stimulated TNF-α assay; assay type: cell-based, human; settings: 1 μg/mL LPS + PGE2
How it was run: as §1

[6] = tested on: bone marrow-derived dendritic cells (BMDCs); experiment: Dendritic cell activation; assay type: cell-based, C57/BL6 mice; settings: mouse BMDCs
How it was run: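 Bone marrow flushed from C57BL/6 femurs was cultured 6 days in RPMI with 20 ng/mL mouse GM-CSF and 20 ng/mL mouse IL-4 to give immature DCs. Cells were pretreated 1 h with test compound, then given 1 μg/mL LPS ± 0.037 μM PGE2 for 18 h. Supernatant TNF-α was read with a Meso Scale Discovery mouse panel.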

[7] = tested on: human monocyte-derived DCs; experiment: Dendritic cell activation; assay type: cell-based
How it was run: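 Commercially sourced human dendritic cells were pretreated 1 h with test compound. They were then stimulated with 1 μg/mL LPS with or without 0.037 μM PGE2 for 18 h. TNF-α in the medium was quantified with a Meso Scale Discovery human pro-inflammatory panel.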

[8] = tested on: human primary tumor histoculture; experiment: Human tumor histoculture; assay type: cell-based; settings: histoculture system
How it was run: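 Tumor tissue was trimmed of fat, cut into ~400 µm slices and cultured at the air–liquid interface (37°C, 5% CO2) in DMEM with 10% FBS and penicillin/streptomycin. Slices were stimulated with 50 ng/mL anti-human CD3 plus test compound or DMSO for 48 h. IFN-γ, IL-2 and TNF-α were measured by Meso Scale Discovery and expressed as fold change vs DMSO (mean ± S.E.M, n = 8).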

CT26 tumors [9] = experiment: Flow cytometry of immune infiltrates in CT26 tumors; assay type: in vivo, mouse
How it was run: (§2)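 Mice bearing 100 mm3 tumors were dosed as in the efficacy schedule, and tumors were harvested on day 8. Tumors were weighed, enzymatically dissociated and filtered (70 µm). Then 2–3 million cells were stained with fixable viability dye, Fc-blocked 10 min on ice and surface-stained 30 min on ice. Populations were gated within viable CD45+ singlets (NK CD3−CD335+CD49b+; gMDSC CD11b+Ly6G+; macrophages; DCs) and reported as % CD45+ and cells/mg tumor; n = 9–10.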

EMT6 tumors [10] = experiment: Flow cytometry of immune infiltrates in EMT6 tumors; assay type: in vivo, mouse; settings: EMT6, single-agent treatment
How it was run: as §2

[11] = rat AIA model; cited from earlier work
[12] = first-in-human clinical study; cited from earlier work
primary tumor digests = experiment: Anti-CD3-stimulated primary tumor digest culture; assay type: cell-based, human; settings: without PGE2 spike
How it was run: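 Cells were plated at 0.1 × 10^6/well, from four donors, and cultured 48 h. IFN-γ and TNF-α in supernatants were read on a Meso Scale Discovery platform; technical-replicate means were taken per donor.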

Molecule: O=C(O)c1ccc(C2(NC(=O)c3cccc4ccn(Cc5ccc(C(F)(F)F)cc5)c34)CC2)cc1 [MF-766, 4-[1-[([1-[4-(trifluoromethyl)benzyl]-1H-indol-7-yl]carbonyl)amino]cyclopropyl]be nzoic acid]
- AUC(0-t) ([1]; 30 mg/kg): 57.5 ± 10.8 µM·h
- Cmax ([1]; 30 mg/kg): 15 ± 4.37 µM
- Tmax ([1]; 30 mg/kg): 30 min
- AUC(0-t) ([1]; 100 mg/kg): 255 ± 97.3 µM·h
- Cmax ([1]; 100 mg/kg): 24.1 ± 6.01 µM
- Tmax ([1]; 100 mg/kg): 30 min
- tumor progression on monotherapy (CT26 tumors [2]; MF-766 30 mpk monotherapy): all tumors progressed
- tumor volume reduction (CT26 tumors [2]; compared to vehicle/isotype treated group, MF-766 30 mpk, muDX400 10 mpk): 49%
- single-agent activity (EMT6 tumors [3]): did not show single-agent activity
- reversal of PGE2-suppressed IFN-γ secretion (Human NK cells; 1 h pretreatment, 50 ng/mL IL-2 ± PGE2 overnight): reversed by pretreatment with MF-766 in a dose-dependent manner
- NK cell viability (Human NK cells; conditions of Figure 2b (Fig S2A)): not affected
- reversal of MDSC/PGE2 suppression of IFN-γ release from CD8+ T cells [4]: reversed by MF-766 in a dose-dependent manner
- CD8+ T cell viability (human CD8+ T cells): Neither PGE2 nor MF-766 addition affected
- reversal of PGE2-mediated inhibition of IFN-γ production (human CD8+ T cells; PGE2 10 nM, anti-CD3/CD28 beads, 24 hours, MF-766 alone): reversed PGE2-mediated inhibition of IFN-γ production
- reversal of PGE2-decreased LPS-stimulated TNF-α production (THP-1 cells): fully reversed
- reversal of PGE2 suppression of LPS-stimulated TNF-α production [5]: partially reversed
- restoration of PGE2-suppressed TNF-α production (CRC patient blood): partially restored
- restoration of PGE2-suppressed TNF-α production ([6]; 1 μg/mL LPS + PGE2): fully restored
- restoration of PGE2-suppressed TNF-α production ([7]; 1 μg/mL LPS + PGE2): fully restored
- anti-CD3–stimulated IFN-γ, IL-2, and TNF-α secretion [8]: increase
- MHCII high/low macrophage ratio (CT26 tumors [9]; CT26): increased
- NK cells, percentage in CD45+ fraction and absolute number per mg tumor (CT26 tumors [9]; CT26, D8): significantly enriched
- CD3+ T cells, frequency of CD45+ cells and absolute numbers in the tumor (CT26 tumors [9]; CT26, D8, primarily CD8+ T cells, not CD4+): significant enrichment
- absolute numbers of tumor-infiltrating CD45+ leukocytes per mg tumor (CT26 tumors [9]; CT26, D8 post-therapy): significantly increased
- CD8+ DCs (CT26 tumors [9]; CT26, single-agent treatment): remarkable increase
- CT26 tumor weight (CT26 tumors [9]; day 8, difference did not reach statistical significance): trend toward reduction in size
- CD8+ or NK cell infiltration into tumors (EMT6 tumors [10]): did not significantly increase
- percentage of gMDSCs (EMT6 tumors [10]; absolute numbers per mg not significant): significantly decreased
- potency compared to other COX-2 inhibitors, including celecoxib and MF-tricyclic [11]: greater than 200 fold

Molecule: CCCCC[C@H](O)/C=C/[C@H]1[C@H](O)CC(=O)[C@@H]1C/C=C\CCCC(=O)O [PGE2, Prostaglandin E2, reference compound]
- CD8+ T cell viability (human CD8+ T cells): Neither PGE2 nor MF-766 addition affected
- suppression of TNF-α production ([6]; compared to LPS alone): ~ 30%
- suppression of TNF-α production ([7]; compared to LPS alone): ~ 30%

Molecule: C[C@H](NC(=O)c1c(C(F)F)nn(C)c1Oc1cccc(C(F)(F)F)c1)c1ccc(C(=O)O)cc1 [E-7046]
- tolerability [12]: well tolerated

Molecule: pembrolizumab: humanized monoclonal immunoglobulin (Ig)G4 antibody against PD-1
- IFN-γ and TNF-α secretion (primary tumor digests): enhanced
